Measured values: publication PMC4004768 (The Journal of antibiotics, 2013)

Key:
B. subtilis ATCC6633 = test: antimicrobial activity assay in liquid medium; format: cell-based, Bacillus subtilis
B. subtilis ATCC 6633 [1] = test: propidium iodide uptake; format: cell-based, Bacillus subtilis; settings: B. subtilis ATCC 6633, lower efficiency than nisin
B. subtilis ATCC 6633 [2] = test: membrane potential by flow cytometry with DiOC2; format: cell-based, Bacillus subtilis; settings: 0, 0.2, 2, 20 μM, triplicate flow cytometry
Method in brief: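 Flow cytometry on bacteria exposed to the test compound at 0, 0.2, 2 and 20 μM, with DiOC2 as the membrane-potential dye. The read-out is mean fluorescence intensity averaged over triplicate measurements. An alternative read-out is the ratio of fluorescence at 610 and 530 nm.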

[3] = cited from earlier work
[4] = specific activity against B. subtilis ATCC6633, liquid medium

## Geobacillin I
B. subtilis ATCC6633; B. subtilis ATCC 6633, higher MIC compared to nisin
  MIC relative to nisin: four-fold higher
B. subtilis ATCC6633; [4]
  IC50: 560 ± 10 nM
  MIC: 1.0 µM
B. subtilis ATCC 6633 [1]
  efficiency in PI uptake relative to nisin: two-fold lower
B. subtilis ATCC 6633 [2]
  change in mean fluorescence intensity (MFI), DiOC2: significant decrease
[3]
  stability at physiological pH compared to nisin: higher stability
